From ChEMBL document CHEMBL4033733, “Enterovirus inhibitory activity of C-8-tert-butyl substituted 4-aryl-6,7,8,9-tetrahydrobenzo[4,5]thieno[3,2-e][1,2,4]triazolo[4,3-a]pyrimidin-5(4H)-ones” (Bioorg Med Chem Lett, 2017)

Assays:
rhinovirus A21 = experiment: Antiviral activity against human rhinovirus 21 infected in human H1HeLa cells assessed as reduction in virus-induced cytopathicity incubated for 3 days by MTT assay; format: functional, cell-based; conditions: Rhinovirus A, H1-HeLa, 72 h
In short: (§1)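 H1 HeLa cells infected with rhinovirus (14, 21 or 71); EC50 is the concentration restoring 50% viability of the infected cells. Pleconaril served as reference.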

Coxsackievirus B1 = experiment: Antiviral activity against human coxsackievirus B1 infected in human HeLa cells assessed as reduction in virus-induced cytopathicity incubated for 3 days by MTT assay; format: functional, cell-based; conditions: Enterovirus B, 72 h
In short: (§2)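 HeLa cells infected with enterovirus (coxsackievirus B1 or B3); protection from virus-induced cytopathic effect measured. EC50 is the concentration restoring 50% viability of the infected cells. Pleconaril served as reference.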

[1] = Cytotoxicity in human H1HeLa cells assessed as reduction in cell viability incubated for 3 days by MTT assay; format: cell-based, H1-HeLa
In short: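 Uninfected H1 HeLa cells; CC50 is the concentration lowering cell viability by 50%.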

Coxsackievirus B3 = experiment: Antiviral activity against human coxsackievirus B3 infected in human HeLa cells assessed as reduction in virus-induced cytopathicity incubated for 3 days by MTT assay; format: functional, cell-based; conditions: Enterovirus B, 72 h; in short: as §2
Poliovirus 3 = experiment: Antiviral activity against human poliovirus 3 infected in human HeLa cells assessed as reduction in virus-induced cytopathicity incubated for 3 days by MTT assay; format: functional, cell-based; conditions: Enterovirus C, 72 h
In short: (§3)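 Cytopathic-effect reduction assay in HeLa cells infected with coxsackievirus B1, B3 or poliovirus 3, with pleconaril as reference. EC50 is the concentration that improves viability of infected HeLa cells by 50%. CC50 is the concentration that reduces viability of uninfected HeLa cells by 50%. SI is CC50/EC50.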

rhinovirus B14 = experiment: Antiviral activity against human rhinovirus 14 infected in human H1HeLa cells assessed as reduction in virus-induced cytopathicity incubated for 3 days by MTT assay; format: functional, cell-based; conditions: Rhinovirus B, H1-HeLa, 72 h; in short: as §1
[2] = Antiviral activity against human rhinovirus 71 infected in human H1HeLa cells assessed as reduction in virus-induced cytopathicity incubated for 3 days by MTT assay; format: functional, cell-based, Human rhinovirus A71; conditions: Rhinovirus A, H1-HeLa, 72 h; in short: as §1
[3] = Cytotoxicity in human HeLa cells assessed as reduction in cell viability incubated for 3 days by MTT assay; format: cell-based
In short: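 Uninfected HeLa cells; CC50 is the concentration lowering cell viability by 50%.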

Liver [4] = experiment: Stability in human liver microsomes assessed as compound remaining by mass spectrometry; format: ADME, microsome
In short: (§4)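 Phase I metabolic stability in human or rat liver microsomes, with buspirone as reference. Parent compound remaining was quantified by quantitative mass spectrometry and expressed as a percentage.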

Liver [5] = experiment: Stability in rat liver microsomes assessed as compound remaining by mass spectrometry; format: ADME, microsome; in short: as §4
[6] = Selectivity index, ratio of CC50 for human HeLa cells to EC50 for human coxsackievirus B1 infected in human HeLa cells; format: toxicity, cell-based; conditions: read-out: Ratio CC50/EC50; in short: as §3
[7] = Selectivity index, ratio of CC50 for human HeLa cells to EC50 for human poliovirus 3 infected in human HeLa cells; format: toxicity, cell-based; conditions: read-out: Ratio CC50/EC50; in short: as §3
[8] = Selectivity index, ratio of CC50 for human HeLa cells to EC50 for human coxsackievirus B3 infected in human HeLa cells; format: toxicity, cell-based; conditions: read-out: Ratio CC50/EC50; in short: as §3

| SMILES | EC50 (rhinovirus A21) | EC50 (Coxsackievirus B1) | CC50 at 72 h [1] | EC50 (Coxsackievirus B3) | EC50 (Poliovirus 3) | EC50 (rhinovirus B14) | EC50 [2] | CC50 at 72 h [3] | Stability (Liver [4]) | Stability (Liver [5]) | selectivity ratio [6] | selectivity ratio [7] | selectivity ratio [8] |
| --- | --- | --- | --- | --- | --- | --- | --- | --- | --- | --- | --- | --- | --- |
| Cc1cc(CCCOc2c(C)cc(-c3noc(C(F)(F)F)n3)cc2C)on1 [PLECONARIL] | 0.083 µM | 0.13 µM | 53.5 µM | > 42.8 µM | 0.51 µM | 0.31 µM | 0.013 µM | 42.8 µM | – | – | – | – | – |
| CC(C)(C)C1CCc2c(sc3c2c(=O)n(-c2ccc(Cl)cc2)c2nncn32)C1 (stereo unspecified) | > 18.8 µM | > 36.5 µM | 18.8 µM | > 36.5 µM | 8.35 µM | 3.7 µM | 3.8 µM | 36.5 µM | – | – | – | – | – |
| CC1(C)CCc2c(sc3c2c(=O)n(-c2ccccc2)c2nncn32)C1 | > 76.5 µM | > 54.8 µM | 76.5 µM | > 54.8 µM | > 54.8 µM | > 76.5 µM | > 76.5 µM | 54.8 µM | – | – | – | – | – |
| CC(C)(C)C1CCc2c(sc3c2c(=O)n(-c2cccc(Cl)c2)c2nncn32)C1 (stereo unspecified) | > 15 µM | 17.8 µM | 15 µM | > 38.3 µM | 9.63 µM | 2.1 µM | 3.8 µM | 38.3 µM | – | – | – | – | – |
| CC1(C)Cc2c(sc3c2c(=O)n(-c2ccccc2)c2nncn32)C(C)(C)C1 | > 9.6 µM | > 9.09 µM | 9.6 µM | > 9.09 µM | > 9.09 µM | > 9.6 µM | > 9.6 µM | 9.09 µM | – | – | – | – | – |
| CC1CCc2c(sc3c2c(=O)n(-c2ccccc2)c2nncn32)C1 (stereo unspecified) | > 69 µM | > 79 µM | 69 µM | > 79 µM | > 79 µM | 16.4 µM | > 69 µM | 79 µM | – | – | – | – | – |
| O=c1c2c3c(sc2n2cnnc2n1-c1ccccc1)CCCC3 | > 100 µM | > 100 µM | > 100 µM | > 100 µM | > 100 µM | > 100 µM | > 100 µM | > 100 µM | – | – | – | – | – |
| CC(C)(C)C1CCc2c(sc3c2c(=O)n(-c2ccccc2)c2nnc(N)n32)C1 (stereo unspecified) | > 35.4 µM | > 45.9 µM | 35.4 µM | > 45.9 µM | > 45.9 µM | 8.2 µM | 12.8 µM | 45.9 µM | – | – | – | – | – |
| O=C1CC2(CCCC2)CC(=O)N1CCCCN1CCN(c2ncccn2)CC1 [BUSPIRONE] | – | – | – | – | – | – | – | – | 3.52% | 0.119% | – | – | – |
| COc1ccc(-n2c(=O)c3c4c(sc3n3cnnc23)CC(C(C)(C)C)CC4)cc1 (stereo unspecified) | 2.6 µM | > 39.1 µM | 21.9 µM | > 39.1 µM | 3.63 µM | 1.9 µM | 1.8 µM | 39.1 µM | – | – | – | – | – |
| CC(C)(C)C1CCc2c(sc3c2c(=O)n(-c2ccccc2Cl)c2nncn32)C1 (stereo unspecified) | 14.7 µM | 19.5 µM | 20.7 µM | 16.2 µM | 1.84 µM | 2.5 µM | 3.9 µM | 26.3 µM | – | – | – | – | – |
| CC(C)(C)C1CCc2c(sc3c2c(=O)n(-c2cccc(Br)c2)c2nncn32)C1 (stereo unspecified) | 20 µM | 15.6 µM | 26.3 µM | > 32.9 µM | 13.2 µM | 3.5 µM | 15.9 µM | 32.9 µM | – | – | – | – | – |
| CCCC1CCc2c(sc3c2c(=O)n(-c2ccccc2)c2nncn32)C1 (stereo unspecified) | > 31.7 µM | > 41 µM | 31.7 µM | > 41 µM | 20 µM | 18.1 µM | 14 µM | 41 µM | – | – | – | – | – |
| CC(C)(C)C1CCc2c(sc3c2c(=O)n(-c2ccc(Br)cc2)c2nncn32)C1 (stereo unspecified) | > 11 µM | > 30.5 µM | 11 µM | > 30.5 µM | 12.6 µM | 2 µM | 2.3 µM | 30.5 µM | – | – | – | – | – |
| Cc1ccccc1-n1c(=O)c2c3c(sc2n2cnnc12)CC(C(C)(C)C)CC3 (stereo unspecified) | > 35.4 µM | 9.83 µM | 35.4 µM | 9.22 µM | 3.44 µM | 8.8 µM | 10.1 µM | 39.1 µM | – | – | – | – | – |
| CC(C)(C)C1CCc2c(sc3c2c(=O)n(-c2ccccc2)c2nnc(S)n32)C1 (stereo unspecified) | 19.4 µM | > 45.1 µM | 40.1 µM | > 45.1 µM | > 45.1 µM | 10.1 µM | 9.1 µM | 45.1 µM | – | – | – | – | – |
| Cc1ccc(-n2c(=O)c3c4c(sc3n3cnnc23)CC(C(C)(C)C)CC4)cc1 (stereo unspecified) | 2.4 µM | 14.3 µM | 11.1 µM | 12.9 µM | 1.94 µM | 1.8 µM | 1.8 µM | 32.8 µM | – | – | – | – | – |
| CC1CCCc2sc3c(c21)c(=O)n(-c1ccccc1)c1nncn31 (stereo unspecified) | > 100 µM | > 100 µM | > 100 µM | > 100 µM | > 100 µM | > 100 µM | > 100 µM | > 100 µM | – | – | – | – | – |
| Cc1ccc(-c2ccc(-n3c(=O)c4c5c(sc4n4cnnc34)CC(C(C)(C)C)CC5)cc2)cc1 (stereo unspecified) | > 16.9 µM | 55.4 µM | 16.9 µM | 46.8 µM | 47 µM | > 16.9 µM | > 16.9 µM | > 100 µM | – | – | – | – | – |
| CC(C)(C)C1CCc2c(sc3c2c(=O)n(-c2ccccc2)c2nnc(-c4ccccc4)n32)C1 (stereo unspecified) | > 8.7 µM | > 31.9 µM | 8.7 µM | > 31.9 µM | > 31.9 µM | > 8.7 µM | > 8.7 µM | 31.9 µM | – | – | – | – | – |
| CC(C)(C)C1CCc2c(sc3c2c(=O)n(-c2ccccc2)c2nncn32)C1 (stereo unspecified) | 2.5 µM | 8.85 µM | 9.6 µM | 8.65 µM | 1.95 µM | 1.7 µM | 1.6 µM | > 100 µM | 63.2% | 51.5% | > 11.2 | > 51.2 | > 11.5 |
| CC(C)(C)C1CCc2c(sc3c2c(=O)n(-c2ccc(C(F)(F)F)cc2)c2nncn32)C1 (stereo unspecified) | > 31.4 µM | > 35.5 µM | 31.4 µM | > 35.5 µM | > 35.5 µM | > 31.4 µM | > 31.4 µM | 35.5 µM | – | – | – | – | – |
| O=c1c2c3c(sc2n2cnnc2n1-c1ccccc1)CC(c1ccccc1)CC3 (stereo unspecified) | > 27.6 µM | > 27.5 µM | 27.6 µM | > 27.5 µM | > 27.5 µM | 19.4 µM | > 27.6 µM | 27.5 µM | – | – | – | – | – |
| Cc1nnc2n(-c3ccccc3)c(=O)c3c4c(sc3n12)CC(C(C)(C)C)CC4 (stereo unspecified) | > 35.9 µM | > 45.1 µM | 35.9 µM | > 45.1 µM | > 45.1 µM | 4.3 µM | 4.6 µM | 45.1 µM | – | – | – | – | – |
